In ChEMBL document CHEMBL1125189, “Relaxant activity of 6-cyano-2,2-dimethyl-2H-1-benzopyran-4-carboxamides and -thiocarboxamides and their analogues in guinea pig trachealis” (J Med Chem, 1991):
pIC50: −log10 of the molar value.

Experiments:
Cavia porcellus [1] = species: Cavia porcellus; assay: Inhibition of spontaneous tone in guinea pig tracheal spirals; format: functional, Trachea
How it was run: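 Guinea pig tracheal spiral strips held isometrically in oxygenated Krebs solution. Intrinsic activity is the ratio of maximum relaxation to the isoprenaline maximum, given as an arithmetic mean.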

Cavia porcellus [2] = assay: Inhibition of Histamine-induced bronchospasm was measured by measuring % prolongation of collapse time of guinea pig at different intervals of time at a peroral dose of 20 mg/kg (time between dose and challenge 60 min); format: functional; conditions: route oral
How it was run: (§1)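 Male guinea pigs (400-460 g) were dosed orally with compound or vehicle and placed in a ca. 8-L chamber. At set times after dosing they were challenged for 4 min with aerosol from 5 mM histamine diphosphate, generated over 20 s by ultrasonic nebulizer. Time from aerosol to collapse was recorded. Data are means ± SE.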

Cavia porcellus [3] = species: Cavia porcellus; assay: Evaluated by measuring inhibition of spontaneous tone in guinea pig tracheal spirals; format: functional, Trachea
How it was run: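 Guinea pig tracheal spiral strips held isometrically in oxygenated Krebs solution. […] It is generally a geometric mean of ≥3 determinations, except where IC50 >15 μM. Intrinsic activity is the ratio of maximum relaxation to the isoprenaline maximum, given as an arithmetic mean.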

Cavia porcellus [4] = assay: Inhibition of Histamine-induced bronchospasm was measured by measuring % prolongation of collapse time of guinea pig at different intervals of time at a peroral dose of 10 mg/kg (time between dose and challenge 60 min); format: functional; conditions: route oral; how it was run: as §1
Cavia porcellus [5] = assay: Inhibition of Histamine-induced bronchospasm was measured by measuring % prolongation of collapse time of guinea pig at different intervals of time at a peroral dose of 20 mg/kg (time between dose and challenge 90 min); format: functional; conditions: route oral; how it was run: as §1
Cavia porcellus [6] = assay: Inhibition of Histamine-induced bronchospasm was measured by measuring % prolongation of collapse time of guinea pig at different intervals of time at a peroral dose of 5 mg/kg (time between dose and challenge 60 min); format: functional; conditions: route oral; how it was run: as §1
Cavia porcellus [7] = assay: Inhibition of Histamine-induced bronchospasm was measured by measuring % prolongation of collapse time of guinea pig at different intervals of time at a peroral dose of 20 mg/kg (time between dose and challenge 30 min); format: functional; conditions: route oral; how it was run: as §1
Cavia porcellus [8] = assay: Inhibition of Histamine-induced bronchospasm was measured by measuring % prolongation of collapse time of guinea pig at different intervals of time at a peroral dose of 20 mg/kg (time between dose and challenge 120 min); format: functional; conditions: route oral; how it was run: as §1
Cavia porcellus [9] = assay: Inhibition of Histamine-induced bronchospasm was measured by measuring % prolongation of collapse time of guinea pig at different intervals of time at a peroral dose of 10 mg/kg (time between dose and challenge 15 min); format: functional; conditions: route oral; how it was run: as §1
Cavia porcellus [10] = assay: Inhibition of Histamine-induced bronchospasm was measured by measuring % prolongation of collapse time of guinea pig at different intervals of time at a peroral dose of 20 mg/kg (time between dose and challenge 15 min); format: functional; conditions: route oral; how it was run: as §1
Cavia porcellus [11] = species: Cavia porcellus; assay: Inhibition of Histamine-induced bronchospasm was measured by measuring % prolongation of collapse time of guinea pig; format: functional; how it was run: as §1

## CSC(SC)=C1C(=O)C(C)(C)Oc2ccc(C#N)cc21
Cavia porcellus [1]; Cavia porcellus, Trachea
  pIC50: < 4.70

## CC1(C)Oc2ccc(C#N)cc2C(c2nc3ccccc3s2)=C1O
Cavia porcellus [1]; Cavia porcellus, Trachea
  pIC50: 5.87
Cavia porcellus [2]
  Prolongation: -1%
Cavia porcellus [3]
  Intinsic activity: 0.96

## C/N=C(/S)C1=CC(C)(C)Oc2ccc(C#N)cc21
Cavia porcellus [4]
  Prolongation: 9%
Cavia porcellus [5]
  Prolongation: 175%
Cavia porcellus [6]
  Prolongation: 12%
Cavia porcellus [7]
  Prolongation: 244%
Cavia porcellus [8]
  Prolongation: 187%
Cavia porcellus [2]
  Prolongation: 230%
Cavia porcellus [3]
  Intinsic activity: 0.88

## CC1(C)Oc2ccc(C#N)cc2C(F)(C(=O)Nc2ccccc2)C1=O (stereo not given)
Cavia porcellus [4]
  Prolongation: 10%
Cavia porcellus [3]
  Intinsic activity: 0.95

## COC1=C(C(=O)Nc2ccccc2)c2cc(C#N)ccc2OC1(C)C
Cavia porcellus [1]; Cavia porcellus, Trachea
  pIC50: < 4.70

## CC1(C)C=C(C(=O)Nc2ccccc2)c2cc(C#N)ccc2O1
Cavia porcellus [1]; Cavia porcellus, Trachea
  pIC50: 5.94
Cavia porcellus [2]
  Prolongation: 34%
Cavia porcellus [3]
  Intinsic activity: 0.86

## COc1ccc(NC(=S)C2=C(O)C(C)(C)Oc3ccc(C#N)cc32)cc1
Cavia porcellus [1]; Cavia porcellus, Trachea
  pIC50: 5.19
Cavia porcellus [3]
  Intinsic activity: 0.6

## CC(C)(C)/N=C(\S)C1=CC(C)(C)Oc2ccc(C#N)cc21
Cavia porcellus [1]; Cavia porcellus, Trachea
  pIC50: < 4.70
Cavia porcellus [3]
  Intinsic activity: 0

## COc1ccc(NC(=O)C2=C(O)C(C)(C)Oc3ccc(C#N)cc32)cc1
Cavia porcellus [1]; Cavia porcellus, Trachea
  pIC50: 5.92
Cavia porcellus [3]
  Intinsic activity: 0.94

## CC(C)(C)/N=C(\S)C1=C(O)C(C)(C)Oc2ccc(C#N)cc21
Cavia porcellus [1]; Cavia porcellus, Trachea
  pIC50: 5.36
Cavia porcellus [3]
  Intinsic activity: 0.93

## CC1(C)Oc2ccc(C#N)cc2C(/C(S)=N/c2ccc(F)cc2)=C1O
Cavia porcellus [3]
  Intinsic activity: 0.88

## CC1(C)Oc2ccc(C#N)cc2C(C(=O)Nc2ccccc2)=C1O
Cavia porcellus [4]
  Prolongation: -14%
Cavia porcellus [9]
  Prolongation: -6%
Cavia porcellus [3]
  Intinsic activity: 0.98

## CC1(C)Oc2ccc(C#N)cc2C(/C(S)=N/c2ccccc2)=C1O
Cavia porcellus [10]
  Prolongation: 63%
Cavia porcellus [1]; Cavia porcellus, Trachea
  pIC50: 6.60
Cavia porcellus [7]
  Prolongation: 14%
Cavia porcellus [2]
  Prolongation: 10%
Cavia porcellus [3]
  Intinsic activity: 0.99

## CO/C(=N\c1ccccc1)C1=C(O)C(C)(C)Oc2ccc(C#N)cc21
Cavia porcellus [6]
  Prolongation: 1%
Cavia porcellus [3]
  Intinsic activity: 0.82

## CC1(C)Oc2ccc(C#N)cc2C(C)(C(=O)Nc2ccccc2)C1=O (stereo not given)
Cavia porcellus [1]; Cavia porcellus, Trachea
  pIC50: < 4.70

## CC(=O)OC1=C(C(=O)N(C(C)=O)c2ccccc2)c2cc(C#N)ccc2OC1(C)C
Cavia porcellus [1]; Cavia porcellus, Trachea
  pIC50: 5.87
Cavia porcellus [2]
  Prolongation: 5%
Cavia porcellus [3]
  Intinsic activity: 0.95

## C/N=C(\S)C1=C(O)C(C)(C)Oc2ccc(C#N)cc21
Cavia porcellus [3]
  Intinsic activity: 0.69

## C/N=C(\S)C1c2cc(C#N)ccc2OC(C)(C)C1O (cis isomer)
Cavia porcellus [1]; Cavia porcellus, Trachea
  pIC50: 5.23
Cavia porcellus [3]
  Intinsic activity: 0.84

## CC1(C)Oc2ccc(C#N)cc2C(/C(S)=N/c2ccccc2)C1O (cis isomer)
Cavia porcellus [1]
  pIC50: < 4.70
Cavia porcellus [3]
  Intinsic activity: 0.14

## CC(C)(C)/N=C(\S)C1c2cc(C#N)ccc2OC(C)(C)C1O (stereo in doubt; 11a)
Cavia porcellus [1]; Cavia porcellus, Trachea
  pIC50: < 4.70
Cavia porcellus [3]
  Intinsic activity: 0.3

## CC(C)(C)/N=C(\S)C1c2cc(C#N)ccc2OC(C)(C)C1O (stereo in doubt; 11b)
Cavia porcellus [1]
  pIC50: 4.95
Cavia porcellus [3]
  Intinsic activity: 0.79

## C/N=C(\S)C1c2cc(C#N)ccc2OC(C)(C)C1O (trans isomer)
Cavia porcellus [1]
  pIC50: 5.25
Cavia porcellus [3]
  Intinsic activity: 0.93

## CC1(C)Oc2ccc(C#N)cc2C(/C(S)=N/c2ccccc2)C1O (trans isomer)
Cavia porcellus [1]
  pIC50: 5.47
Cavia porcellus [3]
  Intinsic activity: 0.82

## CC1(C)Oc2ccc(C#N)cc2C(N2CCCC2=O)C1O (stereo not given) [CROMAKALIM]
Cavia porcellus [11]
  Prolongation: 174%
Cavia porcellus [3]
  Intinsic activity: 0.89
